Data from ChEMBL document CHEMBL1135500, “Highly antibacterial active aminoacyl penicillin conjugates with acylated bis-catecholate siderophores based on secondary diamino acids and related compounds” (2002).
≈ marks a conversion by molar mass, not a printed value.

What was measured:
Type in all cases: functional
Pseudomonas aeruginosa [1] = experiment: In vitro antibacterial activity against ATCC 27853 strain of Pseudomonas aeruginosa
In short: (§1)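 MIC by microbroth dilution in Mueller-Hinton broth following NCCLS guidelines.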

[2] = test system: Stenotrophomonas maltophilia; experiment: In vitro antibacterial activity against GN 12873 strain of Stenotrophomonas maltophilia; in short: as §1
Staphylococcus aureus = experiment: In vitro antibacterial activity against SG 511 strain of Staphylococcus aureus; in short: as §1
Klebsiella pneumoniae = experiment: In vitro antibacterial activity against ATCC 100331 strain of Klebsiella pneumoniae; in short: as §1
Pseudomonas aeruginosa [3] = experiment: In vitro antibacterial activity against SG 137 strain of Pseudomonas aeruginosa; in short: as §1
Escherichia coli = experiment: In vitro antibacterial activity against ATCC 25922 strain of Escherichia coli; in short: as §1
Serratia marcescens = experiment: In vitro antibacterial activity against SG 621 strain of Serratia marcescens; in short: as §1

Row | Structure (SMILES) | MIC (Pseudomonas aeruginosa [1]) [µg/mL] | MIC [2] [µg/mL] | MIC (Staphylococcus aureus) [µg/mL] | MIC (Klebsiella pneumoniae) [µg/mL] | MIC (Pseudomonas aeruginosa [3]) [µg/mL] | MIC (Escherichia coli) [µg/mL] | MIC (Serratia marcescens) [µg/mL]
1 | COC(=O)Oc1cccc2c(=O)n(CCC(=O)Nc3cc(NC(=O)CCn4c(=O)oc5c(OC(=O)OC)cccc5c4=O)cc(C(=O)NC(C(=O)NC4C(=O)N5C4SC(C)(C)C5C(=O)O)c4ccccc4)c3)c(=O)oc12 (configuration not stated) | 0.2 (≈ 0.188 µM) | 1.56 (≈ 1.46 µM) | 6.25 (≈ 5.86 µM) | 0.2 (≈ 0.188 µM) | 0.05 (≈ 0.0469 µM) | 6.25 (≈ 5.86 µM) | 3.12 (≈ 2.93 µM)
2 | COC(=O)Oc1cc(Cl)cc(C(=O)N(C)CCCN(CC(=O)NC(C(=O)NC2C(=O)N3C2SC(C)(C)C3C(=O)O)c2ccccc2)C(=O)c2cc(Cl)cc(OC(=O)OC)c2OC(=O)OC)c1OC(=O)OC (configuration not stated) | 0.1 (≈ 0.0952 µM) | 0.02 (≈ 0.019 µM) | 12.5 (≈ 11.9 µM) | < 0.005 | < 0.005 | 0.05 (≈ 0.0476 µM) | 0.02 (≈ 0.019 µM)
3 | CC(=O)Oc1cccc(C(=O)NCCCCN(Cc2ccccc2C(=O)NC(C(=O)NC2C(=O)N3C2SC(C)(C)C3C(=O)O)c2ccccc2)C(=O)c2cccc(OC(C)=O)c2OC(C)=O)c1OC(C)=O (configuration not stated) | 0.2 (≈ 0.201 µM) | < 0.05 | 0.78 (≈ 0.785 µM) | < 0.05 | 0.1 (≈ 0.101 µM) | 0.4 (≈ 0.402 µM) | 0.4 (≈ 0.402 µM)
4 | CC(=O)Oc1cccc(C(=O)NCCCCN(CC(=O)NC(C(=O)NC2C(=O)N3C2SC(C)(C)C3C(=O)O)c2ccccc2)C(=O)c2cccc(OC(C)=O)c2OC(C)=O)c1OC(C)=O (configuration not stated) | 0.05 (≈ 0.0545 µM) | 0.005 (≈ 0.00545 µM) | 5 (≈ 5.45 µM) | < 0.005 | < 0.005 | < 0.005 | < 0.005
5 | COC(=O)Oc1cccc2c(=O)n(CCC(=O)Nc3cc(NC(=O)CCn4c(=O)oc5c(OC(=O)OC)cccc5c4=O)cc(C(=O)NC(C(=O)NC4C(=O)N5C4SC(C)(C)C5C(=O)O)c4ccc(O)cc4)c3)c(=O)oc12 (configuration not stated) | 6.25 (≈ 5.78 µM) | 25 (≈ 23.1 µM) | 0.4 (≈ 0.37 µM) | 6.25 (≈ 5.78 µM) | 6.25 (≈ 5.78 µM) | 6.25 (≈ 5.78 µM) | 50 (≈ 46.2 µM)
6 | CC(=O)Oc1cccc(C(=O)NCCN(CC(=O)NC(C(=O)NC2C(=O)N3C2SC(C)(C)C3C(=O)O)c2ccccc2)C(=O)c2cccc(OC(C)=O)c2OC(C)=O)c1OC(C)=O (configuration not stated) | 0.78 (≈ 0.877 µM) | 0.78 (≈ 0.877 µM) | 3.12 (≈ 3.51 µM) | 0.1 (≈ 0.112 µM) | 0.4 (≈ 0.449 µM) | 0.78 (≈ 0.877 µM) | 0.78 (≈ 0.877 µM)
7 | COC(=O)Oc1cccc(C(=O)N(CCCCn2c(=O)oc3c(OC(=O)OC)cccc3c2=O)CC(=O)NC(C(=O)NC2C(=O)N3C2SC(C)(C)C3C(=O)O)c2ccccc2)c1OC(=O)OC (configuration not stated) | 0.156 (≈ 0.164 µM) | 0.04 (≈ 0.0421 µM) | 2.5 (≈ 2.63 µM) | < 0.005 | 0.04 (≈ 0.0421 µM) | 0.01 (≈ 0.0105 µM) | < 0.005
8 | CC(=O)Oc1cccc(C(=O)N(C)CCCN(CC(=O)NC(C(=O)NC2C(=O)N3C2SC(C)(C)C3C(=O)O)c2ccccc2)C(=O)c2cccc(OC(C)=O)c2OC(C)=O)c1OC(C)=O (configuration not stated) | 0.08 (≈ 0.0872 µM) | 0.02 (≈ 0.0218 µM) | 3.12 (≈ 3.4 µM) | < 0.005 | 0.005 (≈ 0.00545 µM) | 0.02 (≈ 0.0218 µM) | 0.05 (≈ 0.0545 µM)
9 | COC(=O)Oc1cc(Br)cc(C(=O)N(C)CCCN(CC(=O)NC(C(=O)NC2C(=O)N3C2SC(C)(C)C3C(=O)O)c2ccccc2)C(=O)c2cc(Br)cc(OC(=O)OC)c2OC(=O)OC)c1OC(=O)OC (configuration not stated) | 0.05 (≈ 0.0439 µM) | 0.02 (≈ 0.0175 µM) | 6.25 (≈ 5.48 µM) | < 0.005 | < 0.005 | < 0.005 | 0.02 (≈ 0.0175 µM)
10 | CC1(C)S[C@@H]2[C@H](NC(=O)[C@H](N)c3ccccc3)C(=O)N2[C@H]1C(=O)O [AMPICILLIN] | > 100 | > 100 | 0.4 (≈ 1.14 µM) | 6.25 (≈ 17.9 µM) | > 100 | 6.25 (≈ 17.9 µM) | 25 (≈ 71.5 µM)
11 | COC(=O)Oc1cc(Cl)c(Cl)c(C(=O)N(C)CCCN(CC(=O)NC(C(=O)NC2C(=O)N3C2SC(C)(C)C3C(=O)O)c2ccccc2)C(=O)c2c(Cl)c(Cl)cc(OC(=O)OC)c2OC(=O)OC)c1OC(=O)OC (configuration not stated) | 0.1 (≈ 0.0893 µM) | 0.05 (≈ 0.0447 µM) | 3.12 (≈ 2.79 µM) | < 0.005 | 0.05 (≈ 0.0447 µM) | 0.02 (≈ 0.0179 µM) | 0.05 (≈ 0.0447 µM)
